# Screening results from PubChem.
# Sampled rows, rich in hits. Any-hit rate of the full collection: about 1.2%.
# ARNT TACC3 PPI: ARNT/TACC3 interaction disruption; AlphaScreen His-ARNT PAS-B/GST-TACC3 binding, luminescence; TACC3 fragment carries E629A point mutation; inhibition, % at 9.99 µM; 390,000 compounds, 0.66% hits; AID 623870; Q9Y6A5;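 active = mean inhibition of replicates at least 50% and at least half of replicates each reaching 50%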;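 note: 0% = complete ARNT plus TACC3 wells and 100% = ARNT alone without TACC3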
# CAL PDZ FP-1: blocks peptide binding to human CAL PDZ domain. Q9HD26. purified CAL PDZ, TMR-peptide fluorescence polarization, 1 h. inhibition, % at 20 µM. 330,000 compounds, 0.02% hits;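 active = highest replicate inhibition of at least 40%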;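 note: plate controls were DMSO neutral control wells for no effect and unlabeled competitor peptide control wells for full effect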
#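 Test system: purified CerCALP PDZ construct; Compound dosing: one concentration, 20 µM compound; Also added: TMR-labelled reporter peptide T*-PRC34 bound in PDZ groove; Read-out: inhibition from polarization loss; Controls: unlabelled peptide and DMSO controls; Signal: FP readout, S and P plane fluorescence; Incubation: 1 h at RT.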
# CAL PDZ FP-2: inhibitors of human CAL PDZ peptide binding; Q9HD26; purified CAL PDZ, TMR-peptide fluorescence polarization, 1 h; inhibition, % at 24.9 µM; 300,000 compounds, 0.92% hits;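 active = mean inhibition of at least 30% with at least half of replicates also reaching 30%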;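 note: 0% = DMSO neutral control and 100% = excess unlabeled competitor peptide PRC23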
# * = called active by the depositor; x = no result given; + = active, no number.
SMILES,ARNT TACC3 PPI,CAL PDZ FP-1,CAL PDZ FP-2
C[C@@H]1CN([C@@H](C)CO)C(=O)c2cc(C3=CCCCC3)cnc2O[C@H]1CN(C)C(=O)c1ccccc1,-7,x,x
Cc1ccc(O)c(C(CC(=O)NCc2ccco2)c2ccccc2)c1 (stereo not given),-11,-4,-8
CC(=O)Nc1cc(C(F)(F)F)ccc1N1CCOCC1,7,-1,x
C[C@@H]1CCCCO[C@@H](CN(C)C(=O)c2ccccc2)[C@H](C)CN([C@H](C)CO)C(=O)c2cc(NC(=O)Nc3ccccc3)ccc2O1,1,x,x
O=C(CNC(=O)c1ccccc1)N=Nc1c(O)[nH]c2ccc(Br)cc12,x,-2,14
COC(=O)c1[nH]c2ccc(Cl)cc2c1NC(=O)c1ccccc1[N+](=O)[O-],-3,-2,-2
O=C(N/N=C/c1ccccn1)c1sc2ccccc2c1Cl,55*,-4,-3
O=C(CNC(=O)c1ccc2c(c1)OCCO2)N/N=C/c1ccc(Cl)cc1,-1,-2,70*
O=C(Nc1ccc(F)cc1)c1cc(-c2ccccc2)no1,-10,0,109*
CN1C(=O)c2cc(NC(=O)Cc3ccccc3)ccc2OC[C@H]2O[C@H](CC(=O)NCC3CC3)CC[C@H]21,-5,x,x
O=C(COc1ccc(Cl)cc1)N/N=C/c1cccc2cccnc12,9,0,x
C=CCn1c(SCC(=O)O)nc2sc(CC)cc2c1=O,-15,1,x
C[C@@H]1CCCCO[C@@H](CN(C)C(=O)CCC(F)(F)F)[C@H](C)CN([C@H](C)CO)C(=O)c2cc(NS(=O)(=O)c3ccc(Cl)cc3)ccc2O1,8,x,x
C[C@@H]1CN([C@H](C)CO)C(=O)c2cc(-c3ccccc3)cnc2O[C@@H]1CN(C)C(=O)Nc1ccccc1F,-4,x,x
CNC[C@H]1OCCCC[C@H](C)Oc2ccc(NC(=O)Nc3cccc4ccccc34)cc2C(=O)N([C@@H](C)CO)C[C@@H]1C,9,x,x
C[C@@H]1CN([C@@H](C)CO)C(=O)c2cccc(NS(=O)(=O)c3ccc(Cl)cc3)c2O[C@H]1CN(C)C(=O)Nc1ccc(C(F)(F)F)cc1,1,x,x
CC=Cc1ccc2n(c1=O)C[C@H]1[C@H](CO)[C@@H](C(=O)NCCC)[C@@H]2N1C(=O)c1ccccc1F (mixture of isomers),-2,x,x
COc1ccc(NCc2ccccc2[N+](=O)[O-])cc1OC,11,0,1
O=C(C[C@@H]1CC[C@H]2[C@@H](COC[C@H](O)CN2C(=O)c2ccccc2F)O1)NCc1ccc(-c2ccccc2)cc1,-3,x,x
COc1cc(-n2nc(C)c3c2OC(N)=C(C#N)C3c2ccccc2)c(Cl)c(Br)c1O (stereo not given),33*,0,-6
O=C(N/N=C/c1ccc(O)cc1O)c1ccncc1,74*,0,1
COc1ccccc1-c1c(C)nn2c(N)c(-c3ccccc3)cnc12,11,x,69*
C[C@@H]1CCCCO[C@@H](CN(C)Cc2ccccc2)[C@@H](C)CN([C@@H](C)CO)C(=O)c2cc(NC(=O)c3ccncc3)ccc2O1,3,x,x
CCN(C(=O)COc1ccccc1)C1CCCCC1,-8,-1,-2
CCCNC(=O)N(C)C[C@@H]1Oc2cc(C3=CCCC3)ccc2S(=O)(=O)N([C@@H](C)CO)C[C@H]1C,-1,x,x
SMILES,ARNT TACC3 PPI,CAL PDZ FP-1,CAL PDZ FP-2
O=C(NCc1ccccc1)[C@H]1[C@H](CO)[C@H]2Cn3c(cccc3=O)[C@@H]1N2C(=O)Cc1ccccn1,7,x,x
O=C(N[C@H]1CC[C@H](CCn2cc(-c3ccc(F)cc3)nn2)O[C@H]1CO)c1cnccn1,-18,x,x
Cc1cc(C)cc(C(=O)Nc2nc3ccccc3[nH]2)c1,5,-2,-6
COc1ccc(Cl)cc1NC(=O)NC1CCCCC1,2,0,-3
COC(=O)N=Nc1c(O)[nH]c2ccc(Br)cc12,-1,-3,-1
Cc1ccc(S(=O)(=O)N2CCOCC2)cc1C(=O)NC1CCN(Cc2ccccc2)CC1,0,-1,-3
CCCCn1c(N)c(N(CCC(C)C)C(=O)CSc2nncn2-c2ccccc2)c(=O)[nH]c1=O,x,-1,48*
C/C(CC(=O)Nc1ccccc1C)=N\NC(=O)Cc1csc(N)n1,-6,-1,44*
O=C(Nc1ccccc1F)N[C@@H]1CC[C@@H](CCNC(=O)C2CCOCC2)O[C@H]1CO,-15,x,x
O=C(Nc1ccc2c(c1)OCCO2)c1ccccn1,0,-1,2
O=C1CCCC(=O)C1=Cc1c[nH]c2ccccc12,-4,-1,70*
C[C@@H]1CN([C@@H](C)CO)C(=O)c2cc(NC(=O)Nc3ccc(F)cc3)ccc2O[C@@H](C)CCCCO[C@@H]1CN(C)C(=O)Cc1ccccc1,1,x,x
O=C(CSc1nnc(C2CC2)n1Cc1ccccc1)c1ccc(S(=O)(=O)N2CCOCC2)cc1,0,-1,-5
O=C(Cn1cc(COc2ccc(Br)cc2)nn1)c1ccc(O)cc1,-6,-1,-8
CCCCn1c(N)c(N(CCOC)C(=O)c2cnccn2)c(=O)[nH]c1=O,x,0,0
Cc1ccc(CNS(=O)(=O)c2c(C(=O)N3CCCCCC3)c(C)n(C)c2C)cc1,2,-1,76*
Cc1nn(-c2ccccn2)c2c1C(c1ccsc1)C1=C(CCCC1=O)N2 (stereo not given),2,-1,-3
CNC[C@H]1Oc2c(NC(=O)Nc3ccc(C(F)(F)F)cc3)cccc2C(=O)N([C@H](C)CO)C[C@@H]1C,24,x,x
Oc1[nH]c2ccccc2c1N=NC(=S)N1CCOCC1,66*,1,3
Cc1noc(C)c1S(=O)(=O)Nc1ccc2c(c1)C(=O)N([C@@H](C)CO)C[C@@H](C)[C@H](CN(C)C(=O)c1ccccc1)OCCCC[C@@H](C)O2,-33,x,x
COc1cccc(-n2c(Cc3cc(=O)[nH]c(=O)[nH]3)nnc2SCC(=O)N2CCC(C)CC2)c1,-2,0,50*
Cc1noc(C)c1NC(=O)Nc1ccc2c(c1)C(=O)N(C)[C@@H]1CC[C@H](CC(=O)N(C)C)O[C@@H]1CO2,5,x,x
Cc1ccc(NC(=O)OCCNC(=O)OC(C)C)cc1,-1,0,38*
Cc1ccc(C(=O)Nc2ccccn2)cc1S(=O)(=O)N1CCOCC1,3,-1,7
C[C@H]1CN([C@@H](C)CO)C(=O)c2cc(NC(=O)Nc3ccc(F)cc3)ccc2O[C@H]1CN(C)C(=O)Nc1ccc(F)cc1,1,x,x
Cc1ccc(C(=O)N/C(=C\c2ccco2)C(=O)NCCCn2ccnc2)cc1,98*,1,-7
COc1ccc(NC(=O)Nc2ccc3c(c2)C(=O)N([C@@H](C)CO)C[C@@H](C)[C@H](CN(C)Cc2ccc(C(=O)O)cc2)O3)cc1,-5,x,x
S=c1[nH]nc(-c2ccccn2)n1/N=C/c1ccc(Cl)cc1,77*,1,2
O=C(NC1CCN(Cc2ccccc2)C1)c1cc(S(=O)(=O)N2CCOCC2)ccc1Cl (stereo not given),-3,0,59*
COc1cccc(-c2nn(-c3ccc(C)cc3)cc2C(=O)N(C)CC(=O)Nc2cccc(F)c2)c1,-12,0,47*
